Structures are written as SMILES. Converted amounts (≈) assume the structure as drawn.

Holding throughout (format): functional
For experiment [1], the system named is Staphylococcus aureus. Nature of the experiment: In vitro minimum inhibitory concentration required to produce antibacterial activity against Staphylococcus aureus 887MSSA. A digest of the protocol:
(§1)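 Two-fold agar dilution on Mueller-Hinton agar. Overnight broth cultures diluted in fresh broth to […]; 10⁴ CFU/spot applied by inoculating apparatus onto plates with graded drug concentrations. Incubated 18 h at 37 °C; MIC taken as the lowest concentration giving complete growth inhibition.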

In experiment [2] the test system is Staphylococcus aureus. The experiment in a line: In vitro minimum inhibitory concentration required to produce antibacterial activity against Staphylococcus aureus 743 MRSA. A digest of the protocol:
as §1

For experiment [3], the system named is Enterobacter cloacae. Nature of the experiment: In vitro minimum inhibitory concentration required to produce antibacterial activity against Enterobacter cloacae 908SSI. A digest of the protocol:
as §1

For experiment [4], the system named is Streptococcus pneumoniae. Nature of the experiment: Minimum inhibitory concentration for antibacterial activity against Streptococcus pneumoniae Q19 (pen s). In a few lines:
as §1

The subject of experiment [5] is Streptococcus pneumoniae. Nature of the experiment: In vitro minimum inhibitory concentration required to produce antibacterial activity against Streptococcus pneumoniae 1/37(pen r). In a few lines: as §1
Experiment [6] deals with Enterococcus faecalis. Nature of the experiment: In vitro minimum inhibitory concentration required to produce antibacterial activity against Enterococcus faecalis ATCC 29212. A digest of the protocol: as §1
The test system of experiment [7] is Escherichia coli. Nature of the experiment: In vitro minimum inhibitory concentration required to produce antibacterial activity against Escherichia coli 25922. A digest of the protocol:
as §1

Experiment [8] relates to Citrobacter freundii. Nature of the experiment: In vitro minimum inhibitory concentration required to produce antibacterial activity against Citrobacter freundii 902. In a few lines:
as §1

The test system of experiment [9] is Pseudomonas aeruginosa. Nature of the experiment: In vitro minimum inhibitory concentration required to produce antibacterial activity against Pseudomonas aeruginosa ATCC 27853. A digest of the protocol:
as §1

The MIC is the lowest concentration found to suppress growth. A high value points to a less susceptible organism. Turning to `COc1cccc(N2CC/C(=C\C3=C(C(=O)O)N4C(=O)[C@@H](NC(=O)/C(=N\O)c5csc(N)n5)[C@H]4SC3)C2=O)c1`, the MIC in experiment [1] was 1 µg/mL (≈ 1.75 µM); in [2] it was 8 µg/mL (≈ 14 µM); in [3], 1 µg/mL (≈ 1.75 µM); in [4], at most 0.06 µg/mL; in experiment [5], 0.5 µg/mL (≈ 0.876 µM); in experiment [6], 0.5 µg/mL (≈ 0.876 µM). Besides, the MIC in [7] is 0.5 µg/mL (≈ 0.876 µM); in experiment [8] it was 0.5 µg/mL (≈ 0.876 µM); in experiment [9] it was above 32 µg/mL.

For the compound `Nc1nc(/C(=N/O)C(=O)N[C@@H]2C(=O)N3C(C(=O)O)=C(/C=C4\CCN(c5ccc(O)cc5)C4=O)CS[C@H]23)cs1`, the MIC in experiment [1] is 0.5 µg/mL (≈ 0.898 µM); in experiment [2], 4 µg/mL (≈ 7.19 µM); in [3] it was 0.25 µg/mL (≈ 0.449 µM); in experiment [4] it was 0.12 µg/mL (≈ 0.216 µM); in experiment [5], 1 µg/mL (≈ 1.8 µM); in [6] it was 0.5 µg/mL (≈ 0.898 µM). Further, the minimal inhibitory concentration (MIC) in experiment [7] was at most 0.06 µg/mL; in experiment [8], at most 0.06 µg/mL; in [9] it was 4 µg/mL (≈ 7.19 µM).

Regarding `Nc1nc(/C(=N/O)C(=O)N[C@@H]2C(=O)N3C(C(=O)O)=C(/C=C4\CCNC4=O)CS[C@H]23)cs1`, the MIC was 1 µg/mL (≈ 2.15 µM) in experiment [1]; 8 µg/mL (≈ 17.2 µM) in experiment [2]; 0.5 µg/mL (≈ 1.08 µM) in [3]; 0.06 µg/mL (≈ 0.129 µM) in experiment [4]; 2 µg/mL (≈ 4.31 µM) in experiment [5]; 2 µg/mL (≈ 4.31 µM) in [6]. Moreover, the MIC is at most 0.06 µg/mL in experiment [7], 0.5 µg/mL (≈ 1.08 µM) in experiment [8] and above 16 µg/mL in [9].

As for `Nc1nc(/C(=N/O)C(=O)N[C@@H]2C(=O)N3C(C(=O)O)=C(/C=C4\CCN(c5ccc(O)c(O)c5)C4=O)CS[C@H]23)cs1`, the MIC was 2 µg/mL (≈ 3.49 µM) in [1]; 16 µg/mL (≈ 27.9 µM) in experiment [2]; 0.25 µg/mL (≈ 0.437 µM) in [3]; at most 0.06 µg/mL in experiment [4]; 2 µg/mL (≈ 3.49 µM) in [5]; 0.5 µg/mL (≈ 0.873 µM) in experiment [6]. The MIC in [7] was 0.25 µg/mL (≈ 0.437 µM); in experiment [8], 0.12 µg/mL (≈ 0.21 µM); in experiment [9], 32 µg/mL (≈ 55.9 µM).

`Cc1cc(N2CC/C(=C\C3=C(C(=O)O)N4C(=O)[C@@H](NC(=O)/C(=N\O)c5csc(N)n5)[C@H]4SC3)C2=O)no1`: the minimum inhibitory concentration (MIC) in experiment [1] turned out to be 1 µg/mL (≈ 1.83 µM); in experiment [2] it was 8 µg/mL (≈ 14.7 µM); in experiment [3] it was 0.5 µg/mL (≈ 0.916 µM); in [4], 0.12 µg/mL (≈ 0.22 µM); in experiment [5] it was 2 µg/mL (≈ 3.67 µM); in experiment [6], 0.25 µg/mL (≈ 0.458 µM). Further, the MIC in experiment [7] is 0.12 µg/mL (≈ 0.22 µM); in experiment [8] it was 0.12 µg/mL (≈ 0.22 µM); in experiment [9], above 32 µg/mL.

In the case of `Nc1nc(/C(=N/O)C(=O)N[C@@H]2C(=O)N3C(C(=O)O)=C(/C=C4\CCN(CC5CC5)C4=O)CS[C@H]23)cs1`, the MIC in experiment [1] was 1 µg/mL (≈ 1.93 µM); in experiment [2], 16 µg/mL (≈ 30.9 µM); in experiment [3] it was 0.25 µg/mL (≈ 0.482 µM); in experiment [4], 0.03 µg/mL (≈ 0.0579 µM); in experiment [5], 1 µg/mL (≈ 1.93 µM); in [6], 1 µg/mL (≈ 1.93 µM). In addition, the results for the minimum inhibitory concentration (MIC) in experiment [7], in experiment [8] and in experiment [9] were 0.12 µg/mL (≈ 0.231 µM), 0.12 µg/mL (≈ 0.231 µM) and 16 µg/mL (≈ 30.9 µM), respectively.

As for `CC(C)CO/N=C(\C(=O)N[C@@H]1C(=O)N2C(C(=O)O)=C(/C=C3\CCN(CC(F)(F)F)C3=O)CS[C@H]12)c1csc(N)n1`, the MIC in experiment [1] was 8 µg/mL (≈ 13.3 µM); in experiment [2], 4 µg/mL (≈ 6.64 µM); in experiment [3], 4 µg/mL (≈ 6.64 µM); in experiment [4] it was at most 0.06 µg/mL; in experiment [5], 1 µg/mL (≈ 1.66 µM); in experiment [6], 16 µg/mL (≈ 26.6 µM). In addition, the results for the MIC in [7], in experiment [8] and in experiment [9] were 2 µg/mL (≈ 3.32 µM), 4 µg/mL (≈ 6.64 µM) and 16 µg/mL (≈ 26.6 µM), respectively.

On to `Nc1nc(/C(=N/O)C(=O)N[C@@H]2C(=O)N3C(C(=O)O)=C(/C=C4\CCN(Cc5nn[nH]n5)C4=O)CS[C@H]23)cs1`, for which the MIC was determined as 8 µg/mL (≈ 14.6 µM) in experiment [1]; 32 µg/mL (≈ 58.5 µM) in experiment [2]; 16 µg/mL (≈ 29.3 µM) in experiment [3]; 0.12 µg/mL (≈ 0.22 µM) in experiment [4]; 2 µg/mL (≈ 3.66 µM) in experiment [5]; 16 µg/mL (≈ 29.3 µM) in [6]. Moreover, the MIC is 0.25 µg/mL (≈ 0.457 µM) in experiment [7], 2 µg/mL (≈ 3.66 µM) in experiment [8] and above 32 µg/mL in experiment [9].

`Nc1nc(/C(=N/O)C(=O)N[C@@H]2C(=O)N3C(C(=O)O)=C(/C=C4\CCN(O)C4=O)CS[C@H]23)cs1`: the MIC in experiment [1] was 1 µg/mL (≈ 2.08 µM); in experiment [2] it was 16 µg/mL (≈ 33.3 µM); in [3], 16 µg/mL (≈ 33.3 µM); in experiment [4], 0.06 µg/mL (≈ 0.125 µM); in [5] it was 4 µg/mL (≈ 8.32 µM); in experiment [6], 4 µg/mL (≈ 8.32 µM). The MIC was at most 0.06 µg/mL in experiment [7], 0.5 µg/mL (≈ 1.04 µM) in experiment [8] and 8 µg/mL (≈ 16.6 µM) in experiment [9].

On to `Nc1nc(/C(=N/O)C(=O)N[C@@H]2C(=O)N3C(C(=O)O)=C(/C=C4/CCN(C5CC5)C4=O)CS[C@H]23)cs1`, for which the MIC in experiment [1] amounted to 1 µg/mL (≈ 1.98 µM); in experiment [2], 16 µg/mL (≈ 31.7 µM); in experiment [3] it was 1 µg/mL (≈ 1.98 µM); in experiment [4], 0.25 µg/mL (≈ 0.495 µM); in experiment [5] it was 2 µg/mL (≈ 3.96 µM); in experiment [6], 16 µg/mL (≈ 31.7 µM). The minimum inhibitory concentration (MIC) was 0.5 µg/mL (≈ 0.991 µM) in experiment [7], 0.5 µg/mL (≈ 0.991 µM) in [8] and above 32 µg/mL in experiment [9].

The values above are taken from ChEMBL document CHEMBL1129566 (J Med Chem, 1996).
